According to ChEMBL document CHEMBL2177098, “Synthesis and evaluation of novel ¹⁸F labeled 2-pyridinylbenzoxazole and 2-pyridinylbenzothiazole derivatives as ligands for positron emission tomography (PET) imaging of β-amyloid plaques” (J Med Chem, 2012):
Active and inactive are the calls of the source. No cut-off for these calls is given here.

How the values were obtained:
[1] = Displacement of [125I]-IMPY from amyloid beta (1 to 42) fibrils after 2 hrs by gamma-counting analysis
Outline: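 Competition binding with aggregated Aβ1-42 fibrils and [125I]IMPY (60000−100000 cpm/100 μL) in 0.05% BSA (1 mL total); inhibitors 10⁻⁴−10^−8.5 M in ethanol. Incubated 37 °C for 2 h, then GF/B vacuum filtration with PBS (0.02 M, pH 7.4) washes and γ counting. Three repeats; IC50 converted to Ki by Cheng−Prusoff.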

Mus musculus [2] = organism: Mus musculus; experiment: Binding affinity to amyloid beta plaques in transgenic C57BL6 mouse cortex expressing APP Swedish mutant/PSEN1 at 370 KBq/100 ul after 1 hr by thioflavinS-staining method; conditions: tested as the 18F-labelled form
Outline: (§1)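 Paraffin brain sections from 12-month-old Tg mice (C57BL6, APPswe/PSEN1) and age-matched controls, deparaffinized through xylene and graded ethanol, then PBS (0.2 M, pH 7.4) 30 min. Incubated with 18F tracer (370 KBq per 100 μL) 1 h at room temperature, washed in 40% EtOH, rinsed in water, then phosphor plate exposure 2 h. The same sections were afterwards stained with 0.125% thioflavin S in 10% EtOH for 3 min and washed in 40% EtOH.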

Mus musculus [3] = organism: Mus musculus; experiment: Binding affinity to amyloid beta plaques in transgenic C57BL6 mouse hippocampus expressing APP Swedish mutant/PSEN1 at 370 KBq/100 ul after 1 hr by thioflavinS-staining method; format: tissue-based; conditions: tested as the 18F-labelled form; outline: as §1
Mus musculus [4] = organism: Mus musculus; experiment: Binding affinity to amyloid beta plaques in transgenic C57BL6 mouse hippocampus expressing APP Swedish mutant/PSEN1 at 370 KBq/100 ul after 1 hr by autoradiographic analysis; format: tissue-based; conditions: tested as the 18F-labelled form; outline: as §1
Mus musculus [5] = organism: Mus musculus; experiment: Binding affinity to amyloid beta plaques in transgenic C57BL6 mouse cortex expressing APP Swedish mutant/PSEN1 at 370 KBq/100 ul after 1 hr by autoradiographic analysis; conditions: tested as the 18F-labelled form; outline: as §1

Ki [1] [nM] | Activity (Mus musculus [2]) | Activity (Mus musculus [3]) | Activity (Mus musculus [4]) | Activity (Mus musculus [5]) | SMILES
4.6 | – | – | – | – | CN(C)c1ccc(-c2nc3ccc(OCCOCCF)cc3s2)cn1
9.9 | Active | Active | Active | Active | CN(C)c1ccc(-c2nc3cc(OCCOCCOCCF)ccc3o2)cn1
